# Assay results published in ChEMBL document CHEMBL1147382, “Cytotoxic constituents from Hyptis verticillata” (J Nat Prod, 1993).
# Calls of active or inactive are those of the source. The rule behind the calls is not given here.
# Columns and labels:
# [1] = Antimitotic activity in rat ASK cells assessed as reversal of astrocyte formation at 0.16 ug/mL; format: functional
# Summary of the method: (§1)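 Cultured rat glioma (ASK) cells were used, following Swanson et al. The antimitotic read-out was the dose giving 100% reversal of astrocyte conversion. Pure lignans were tested across a range of concentrations.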
# [2] = Antimitotic activity in rat ASK cells assessed as reversal of astrocyte formation at 4 ug/mL; format: functional; summary of the method: as §1
# [3] = Toxicity in brine shrimp; format: organism-based; details: artemia, in vivo
# Lu1 = assay: Cytotoxicity against human Lu1 cells; format: functional; details: read-out: ED50 (the source's name)
# [4] = Cytotoxicity against human BC1 cells; format: functional; details: read-out: ED50 (the source's name)
# [5] = Antimitotic activity in rat ASK cells assessed as reversal of astrocyte formation at 20 ug/mL; format: functional; summary of the method: as §1
# [6] = Antimitotic activity in rat ASK cells assessed as reversal of astrocyte formation at 100 ug/mL; format: functional; summary of the method: as §1
# [7] = Antimitotic activity in rat ASK cells assessed as reversal of astrocyte formation at 0.8 ug/mL; format: functional; summary of the method: as §1
# KB = assay: Cytotoxicity against human KB cells; format: functional; details: read-out: ED50 (the source's name)
# LNCaP = assay: Cytotoxicity against human LNCAP cells; format: functional; details: read-out: ED50 (the source's name)
# [8] = Cytotoxicity against human KBV1 cells; format: functional; details: KB-V1, read-out: ED50 (the source's name)
# [9] = Antimitotic activity in rat ASK cells assessed as reversal of astrocyte formation at 0.032 ug/mL; format: functional; summary of the method: as §1
# A-431 = assay: Cytotoxicity against human A431 cells; format: functional; details: read-out: ED50 (the source's name)
# [10] = Cytotoxicity against human U373 cells; format: functional, U-373MG ATCC; details: U373 MG, read-out: ED50 (the source's name)
# HT = assay: Cytotoxicity against human HT cells; format: functional; details: read-out: ED50 (the source's name)
# ZR-75-1 = assay: Cytotoxicity against human ZR-75-1 cells; format: functional; details: read-out: ED50 (the source's name)
# P388 = assay: Cytotoxicity in mouse P388 cells; format: functional; details: read-out: ED50 (the source's name)
# Col2 = assay: Cytotoxicity against human Col2 cells; format: functional; details: read-out: ED50 (the source's name)
# [11] = Antimitotic activity in rat ASK cells assessed as reversal of astrocyte formation at 0.0064 ug/mL; format: functional; summary of the method: as §1
# Candida albicans = assay: Antimicrobial activity against Candida albicans ATCC 10231 at 0.2 to 1 ug/ml; format: functional, organism-based
# [12] = Antimitotic activity in rat ASK cells assessed as reversal of astrocyte formation at 0.00128 ug/mL; format: functional
# Summary of the method: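 Cultured rat glioma (ASK) cells, run essentially by a previously published astrocyte-formation procedure. Antimitotic potential is scored as the dose needed to give 100% reversal of astrocyte conversion.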
Compound,Activity [1] [%],Activity [2] [%],LC50 [3] [µg/mL],EC50 (Lu1) [µg/mL],EC50 [4] [µg/mL],Activity [5] [%],Activity [6] [%],Activity [7] [%],EC50 (KB) [µg/mL],EC50 (LNCaP) [µg/mL],EC50 [8] [µg/mL],Activity [9] [%],EC50 (A-431) [µg/mL],EC50 [10] [µg/mL],EC50 (HT) [µg/mL],EC50 (ZR-75-1) [µg/mL],EC50 (P388) [µg/mL],EC50 (Col2) [µg/mL],Activity [11] [%],Activity [12] [%],also measured
COc1cc([C@@H]2c3cc4c(cc3C[C@H]3COC(=O)[C@@H]32)OCO4)cc(OC)c1O [4'-DEMETHYLDEOXYPODOPHYLLOTOXIN],100,100,0.2,0.03,0.01,100,100,100,0.01,0.02,0.02,100,0.08,0.1,0.01,2.1,0.005,0.03,0,–,Activity (Candida albicans): Active
COc1cc([C@@H]2c3cc4c(cc3C[C@H]3COC(=O)[C@H]32)OCO4)cc(OC)c1OC [DEOXYPICROPODOPHYLLIN],0,100,142,0.09,2.1,100,100,100,0.1,0.2,0.7,0,> 20,0.1,0.2,0.6,0.1,0.3,0,–,–
COc1cc2cc(c1Cl)N(C)C(=O)C[C@H](OC(=O)[C@H](C)N(C)C(C)=O)[C@]1(C)O[C@H]1[C@H](C)[C@@H]1C[C@@](O)(NC(=O)O1)[C@H](OC)/C=C/C=C(\C)C2 [MAYTANSINE],100,100,–,–,–,100,100,100,–,–,–,100,–,–,–,–,–,–,100,0,–
COc1cc([C@@H]2c3cc4c(cc3C[C@@H]3COC(=O)[C@H]32)OCO4)cc(OC)c1OC [ISODEOXYPODOPHYLLOTOXIN],0,0,> 500,15.9,17.5,100,100,0,6.7,12,11.5,0,6.2,2.9,10.7,13.2,> 20,8.9,0,–,–
CC[C@]1(O)C[C@@H]2CN(CCc3c([nH]c4ccccc34)[C@@](C(=O)OC)(c3cc4c(cc3OC)N(C)[C@H]3[C@@](O)(C(=O)OC)[C@H](OC(C)=O)[C@]5(CC)C=CCN6CC[C@]43[C@@H]65)C2)C1 [VINBLASTINE],100,100,–,–,–,100,100,100,–,–,–,100,–,–,–,–,–,–,0,0,–
COc1cc(C[C@H]2C(=O)OC[C@@H]2Cc2ccc3c(c2)OCO3)cc(OC)c1OC,100,100,2.8,0.1,0.05,100,100,100,0.08,0.16,0.06,0,> 20,0.3,0.07,0.5,0.4,0.08,0,–,Activity (Candida albicans): Active
CC[C@]1(O)C[C@H]2CN(CCc3c([nH]c4ccccc34)[C@@](C(=O)OC)(c3cc4c(cc3OC)N(C=O)[C@H]3[C@@](O)(C(=O)OC)[C@H](OC(C)=O)[C@]5(CC)C=CCN6CC[C@]43[C@@H]65)C2)C1 [VINCRISTINE],100,100,–,–,–,100,100,100,–,–,–,0,–,–,–,–,–,–,0,0,–
